Bioassay records as filed in PubChem.
An excerpt weighted towards active compounds, which were near 2.6% of everything screened.
MEKK2wt PB1 HTS: modulators of MEK5 binding to wildtype MEKK2, primary screen, biochemical, multiplex bead flow cytometry, Alexa488-MEK5; hit rate 1.1% among 290,000; binding response (% of control), % at 10 µM; AID 1531, 2009; Alexa488-MEK5 binding to MEKK2 WT; actives lie on both sides; in the data active means binding response below about 67% or above about 130%
MEKK2mut PB1 HTS: MEK5 binding signal on mutant MEKK2 PB1, primary screen, biochemical, multiplex bead flow cytometry, Alexa488-MEK5; Alexa488-MEK5 binding to MEKK2 mutant; percent response, % at 10 µM; hit rate 0.35% among 290,000; AID 1530, 2009; in the data active means percent response above about 24%, passing the limit was not always enough
Hep lipid drop: inhibitors of hepatocyte lipid droplet formation, primary screen, imaging, high-throughput imaging, BODIPY stain | AML12 mouse hepatocytes, oleate lipid droplets | inhibition, % at 6.5 µM | hit rate 0.4% among 240,000 | AID 1656, 2009;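 active means lipid droplet intensity inhibited by at least 50%, with more than 500 cells counted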
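Assay system: AML12 hepatocytes (mouse) / Also added: 100 µM oleic acid challenge / Times: overnight treatment with compound plus oleate / Detection: high-content imaging of BODIPY-stained droplets and DAPI nuclei / Evaluation: % inhibition of lipid droplet signal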
MEKK3 PB1 HTS: modulators of MEKK3-MEK5 PB1 binding, primary screen, biochemical, wildtype MEKK3, multiplex bead flow cytometry, Alexa488-MEK5; bead-based flow cytometry, Alexa488-MEK5 binding to MEKK3; actives lie on both sides; 0 = blocked by unlabeled MEK5, 100 = vehicle; binding response (% of control), % at 10 µM; hit rate 1.4% among 290,000; AID 1529, 2009;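 active means binding response more than 3 SD above or below the average of its plate-row segment, actives on both sides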;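 further: Alexa488 bead fluorescence after subtracting the streptavidin-only scavenger bead signal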
Target sequence (Q99759 whole entry, looked up): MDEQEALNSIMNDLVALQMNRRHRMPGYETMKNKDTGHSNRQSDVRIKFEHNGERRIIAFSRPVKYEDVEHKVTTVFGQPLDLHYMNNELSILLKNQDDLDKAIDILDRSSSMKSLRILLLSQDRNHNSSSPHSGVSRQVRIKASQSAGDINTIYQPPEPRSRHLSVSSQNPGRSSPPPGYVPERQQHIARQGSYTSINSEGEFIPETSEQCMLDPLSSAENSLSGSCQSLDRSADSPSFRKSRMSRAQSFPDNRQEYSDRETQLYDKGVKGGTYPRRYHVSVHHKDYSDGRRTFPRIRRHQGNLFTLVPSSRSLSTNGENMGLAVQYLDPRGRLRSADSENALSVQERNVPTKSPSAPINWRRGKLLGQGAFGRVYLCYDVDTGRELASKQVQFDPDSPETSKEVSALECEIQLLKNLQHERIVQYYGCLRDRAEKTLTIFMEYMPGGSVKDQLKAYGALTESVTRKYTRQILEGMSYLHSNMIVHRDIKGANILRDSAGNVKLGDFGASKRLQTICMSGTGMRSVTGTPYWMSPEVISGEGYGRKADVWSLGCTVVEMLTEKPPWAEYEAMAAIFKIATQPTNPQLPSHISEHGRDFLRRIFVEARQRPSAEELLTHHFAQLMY
Lipid drop inh: hepatocyte lipid droplet accumulation inhibitors, confirmation, imaging, AML12 mouse hepatocytes, single concentration, high-content; BODIPY lipid droplet imaging; droplets induced with 100 µM oleic acid; inhibition, % at 5.2 µM; shares compounds with Hep lipid drop; hit rate 65% among 870;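 active means inhibition of lipid droplet metric at least 50%, with more than 300 cells in each of four replicates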
AML12 tox img: AML12 hepatocyte cytotoxicity, counter-screen for hepatic lipid droplet formation project, imaging, DAPI nuclear morphology imaging; shares compounds with Hep lipid drop; AML12 mouse hepatocytes; stronger effect = higher value; cells fed 100 µM oleate overnight; z-score at 5 µM; hit rate 3% among 870; AID 463200, 2010; in the data active means z-score above about 6.3;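 further: compound exposure lasted overnight at 37 °C before fixation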
AML12 tox conf: AML12 hepatocyte cytotoxicity, confirmation, cytotoxicity control for hepatic lipid droplet formation project, cell-based, single concentration. AML12 mouse hepatocyte viability, ATP luminescence; cells loaded with 100 µM oleic acid. AID 463219, 2010. 530 tested, under 10 active. shares compounds with Hep lipid drop. cytotoxicity, % at 50 µM;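 active means cytotoxicity above 50% in each of four replicates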;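 further: compound exposure lasted overnight at 37 °C before the ATP read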
Numbers stand for hits; - = inactive; . = no result given.

SMILES	MEKK2wt PB1 HTS	MEKK2mut PB1 HTS	Hep lipid drop	MEKK3 PB1 HTS	Lipid drop inh	AML12 tox img	AML12 tox conf
CC1=C(C(=O)NC2CCCc3c2cnn3-c2cccc(C)c2C)OCCO1 (configuration not stated)	-	-	63	-	105	-	-
Cc1ccc(C)c(NC(=O)c2cc[n+](C)cc2)c1	-	-	-	-	.	.	.
CC(C)COc1ccc(-c2nnc(-c3ccco3)o2)cc1	-	-	-	-	.	.	.
COc1cc2ncnc(NCc3ccccc3Cl)c2cc1OC	-	-	52	-	65	17	.
CC(=O)CC(=O)Nc1ncccn1	-	-	-	-	.	.	.
CC(=O)N/C(=C/c1ccc2c(c1)OCO2)C(=O)NCC(=O)O	-	-	-	-	.	.	.
COc1cc2ncnc(NCc3ccc(Cl)cc3)c2cc1OC	-	-	51	-	70	13	.
Cc1cc(C(=O)NC2CCCc3c2cnn3-c2cccc(C)c2C)no1 (configuration not stated)	-	-	-	-	.	.	.
Cc1ccc(C(=O)CCC(=O)Nc2ccccc2C)c(C)c1	-	-	-	-	.	.	.
Cc1cccc2sc(NC(=O)CN(C)S(=O)(=O)c3ccc(Br)s3)nc12	-	-	-	-	.	.	.
Cc1cc(C(=O)N2CCCc3ccccc32)ccc1[N+](=O)[O-]	-	-	-	-	.	.	.
CC1CCCCN1C(=O)C(=O)c1cn(CC(=O)N2CCCCCC2)c2ccccc12 (configuration not stated)	-	-	-	-	.	.	.
FC(F)(F)c1cccc(NC(=S)NNC(=S)Nc2cccc(C(F)(F)F)c2)c1	-	-	-	-	.	.	.
CCOC(=O)n1cc(-c2cnc(CNC(=O)C(C)(c3ccccc3)c3ccccc3)o2)c2ccccc21	-	-	59	-	90	-	.
CCn1c(=O)n(CC)c2cc(N)ccc21	-	-	54	-	-	-	.
COc1ccc(C(=O)CCC(=O)NCCc2c[nH]c3ccccc23)cc1OC	-	-	124	-	99	-	-
CC(Sc1nnc(-c2ccccc2)c(-c2ccccc2)n1)C(=O)N1CCc2ccccc21 (configuration not stated)	-	-	57	-	82	-	-
COc1ccc(CCNC(=O)C2CC3Cn4c(nc5cc6ccccc6cc54)C3N2C)cc1 (configuration not stated)	-	-	51	-	-	-	.
CC(=O)N1CCC(N(CCN2CCOCC2)C(=S)Nc2ccc(C)c(C)c2)CC1	-	-	-	-	.	.	.
Cc1nn(CC(=O)N2CCN(c3ccccc3)CC2)c(=O)c2cccn12	-	-	-	-	.	.	.
COc1cc(CNC(=O)c2cccc(COc3ccc(Cl)cc3)c2)cc(OC)c1	-	-	57	-	92	-	-
Cc1cccc2sc(NC(=O)CN(C)S(=O)(=O)c3cccs3)nc12	-	-	56	-	95	-	-
COc1ccc(C(=O)NC2CCCc3c2cnn3-c2cccc(C)c2C)o1 (configuration not stated)	-	-	50	-	88	-	-
Cc1nn2c(Nc3ccc(F)cc3)c3c(nc2c1-c1ccccc1)CCC3	-	-	-	-	.	.	.
Cc1ccc(S(=O)(=O)N2c3ccccc3-c3c(ssc3=S)C2(C)C)cc1	-	-	-	-	.	.	.
SMILES	MEKK2wt PB1 HTS	MEKK2mut PB1 HTS	Hep lipid drop	MEKK3 PB1 HTS	Lipid drop inh	AML12 tox img	AML12 tox conf
COc1ccc(N=C2C(=Nc3ccc(OC)cc3)N(c3ccc(OC)cc3)C(=S)N2C)cc1	-	-	58	-	109	-	-
Cc1ccc(-n2cc(CN3CCC(CO)(Cc4ccccc4)CC3)cn2)cc1	-	-	-	-	.	.	.
CC(C)(C)C(=O)Nc1nc2c(s1)COc1ccccc1-2	-	-	55	-	106	-	-
CCOC(=O)c1ccc(-c2csc(NC(=O)CN3CCC(C)CC3)n2)cc1	-	-	-	-	.	.	.
Cc1cc2nn(-c3ccc(Cl)cc3)nc2cc1N	-	-	62	-	73	-	-
Cc1c(CCC(=O)O)c(=O)oc2c(C)c(OCc3cc4c(cc3Cl)OCO4)ccc12	-	-	-	-	.	.	.
COc1ccc(-n2c(C)c(C(C)=O)c3cc(O)ccc32)cc1	.	.	-	.	.	.	.
CCOc1ccc(NS(=O)(=O)c2ccc(C(=O)N3CCC3)cc2)cc1	-	-	71	-	99	-	-
COc1cccc(/C=C/C(=O)NCc2ccc(S(N)(=O)=O)cc2)c1	-	-	-	-	.	.	.
COc1cccc(CNC(=O)CCCc2c[nH]c3ccccc23)c1	-	-	64	-	69	-	-
Cc1cc(C)c(S(=O)(=O)N2CCOC2CNC(=O)C(=O)NCCc2c[nH]c3ccccc23)c(C)c1 (configuration not stated)	-	-	76	-	77	-	-
CCOc1ccc(C2=NNC(c3cccs3)=Nc3ccc(OC)cc32)cc1OCC	-	-	55	-	71	-	-
CCc1cc2c(=O)c(-c3nc4ccccc4n3C)c(C)oc2c(CN2CCOCC2)c1O	-	-	50	-	88	-	-
CNC(=S)N/N=C(\C)c1ccc(C(C)(C)C)cc1	-	-	-	-	.	.	.
CC(=O)OCC(=O)[C@@]1(O)CC[C@H]2[C@@H]3CCC4=CC(=O)CC[C@]4(C)[C@H]3[C@@H](O)C[C@@]21C	-	-	50	-	-	-	.
O=C(NC1CCCc2c1cnn2-c1cc(F)cc(F)c1)c1ccccn1 (configuration not stated)	-	-	64	-	100	-	-
Cc1ccc(C)c(S(=O)(=O)NNC(=O)c2sc(NS(=O)(=O)c3ccccc3)nc2C)c1	-	-	-	-	.	.	.
COc1ccc(-c2[nH]n(-c3ccc([N+](=O)[O-])cc3)c(=O)c2C=NCCN2CCNCC2)cc1	-	-	-	-	.	.	.
Cc1nn(CC(=O)O)c(C)c1[N+](=O)[O-]	-	-	-	-	.	.	.
COc1cccc(C(=O)NC2CCCc3c2cnn3-c2cc(C)cc(C)c2)c1 (configuration not stated)	-	-	74	-	108	-	-
COC(=O)C1=C(C)N(Cc2ccc(C)cc2)C(=O)/C1=C\c1ccc(O)c(OC)c1	-	-	.	-	.	.	.
CCc1nc2nc(C)cc(Nc3cccc(C(F)(F)F)c3)n2n1	-	-	-	-	.	.	.
